What all share (format): functional
Assay [1] in a line: Growth inhibition of human SJ-G2 cells at 100 uM after 72 hrs y MTT assay. To be noted: for inhibition of growth at 100 µM: Homo sapiens, SJ-G2, 72 h, read-out: GI. The essentials:
(§1)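 Log-phase cells in supplemented DMEM (10% FBS, 4 mM glutamine, antibiotics; 37 °C, 5% CO2) were plated in duplicate at 2500–4000 cells/well. Compound was added 24 h later at a fixed 100 µM, from 40 mM DMSO stocks. After 72 h, MTT absorbance was read at 540 nm and expressed as percent growth inhibition; 100% means total inhibition.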

Another assay has as its system HT-29. The assay is described as follows: Growth inhibition of human HT-29 cells at 100 uM after 72 hrs y MTT assay. To be noted: for inhibition of growth at 100 µM: Homo sapiens, HT-29, 72 h, read-out: GI. The method in brief: as §1
For orientation: Formazan colour is commonly taken as a measure of viable cells.

Another assay has as its system A-431. As to the kind of experiment: Growth inhibition of human A431 cells at 100 uM after 72 hrs y MTT assay. The conditions noted are these: for inhibition of growth at 100 µM: Homo sapiens, A-431, 72 h, read-out: GI. The essentials:
as §1

A further assay has as its system DU-145. The assay is described as follows: Growth inhibition of human DU145 cells at 100 uM after 72 hrs y MTT assay. To be noted: for inhibition of growth at 100 µM: Homo sapiens, DU-145, 72 h, read-out: GI. The method in brief: as §1
The test system of another assay is A2780. The assay is described as follows: Growth inhibition of human A2780 cells at 100 uM after 72 hrs y MTT assay. The conditions noted are these: for inhibition of growth at 100 µM: Homo sapiens, A2780, 72 h, read-out: GI. The method in brief: as §1
A further assay concerns NCI-H460. The assay is described as follows: Growth inhibition of human H460 cells at 100 uM after 72 hrs y MTT assay. The conditions noted are these: for inhibition of growth at 100 µM: Homo sapiens, NCI-H460, 72 h, read-out: GI. The method in brief:
as §1

The next assay has as its system SW480. As to the kind of experiment: Growth inhibition of human SW480 cells at 100 uM after 72 hrs y MTT assay. The conditions noted are these: for inhibition of growth at 100 µM: Homo sapiens, SW480, 72 h, read-out: GI. The method in brief: as §1
The test system of another assay is MCF7. The assay is described as follows: Growth inhibition of human MCF7 cells at 100 uM after 72 hrs y MTT assay. The conditions noted are these: for inhibition of growth at 100 µM: Homo sapiens, MCF7, 72 h, read-out: GI. The method in brief:
as §1

Assay [2] can be described thus: Growth inhibition of human BE(2)-C cells at 100 uM after 72 hrs y MTT assay. To be noted: for inhibition of growth at 100 µM: Homo sapiens, BE(2)-C, 72 h, read-out: GI. The essentials: as §1

The record followed here is ChEMBL document CHEMBL2040765, “Synthesis and anticancer activity of a series of norcantharidin analogues” (2012).

On to `CC1OC1CO[C@@H]1OC(=O)[C@H]2[C@@H]1[C@@H]1CC[C@H]2O1` (stereo partly drawn), for which the inhibition of growth at 100 µM worked out at 80% in assay [1]; 70% in the assay on HT-29; 18% in the assay on A-431; 17% in the assay with DU-145; 26% with A2780; 9% in the assay with NCI-H460. For the same compound, the inhibition of growth at 100 µM was found to be 17% in the assay on SW480, 27% with MCF7 and 23% in assay [2].

Regarding `O=C1O[C@H](OCC2CO2)[C@@H]2[C@H]1[C@H]1CC[C@@H]2O1` (stereo in doubt; 19), the “growth inhibition (GI)” value in [1] turned out to be 75%; with HT-29, 69%; in the assay on A2780, 46%; in the assay on SW480 it was 32%; in the assay with MCF7, 37%. For the same compound, the inhibition of growth at 100 µM turned out to be 35% with A-431, 33% in the assay on DU-145 and 11% in the assay with NCI-H460.

With `O=C1O[C@H](OCC2CO2)[C@@H]2[C@H]1[C@H]1CC[C@@H]2O1` (stereo in doubt; 20), the inhibition of growth at 100 µM worked out at 59% in [1]; 52% with HT-29; 16% in the assay with SW480; 43% in the assay on MCF7; 42% in [2]. The “growth inhibition (GI)” value in the assay with A-431 amounted to 18%; with DU-145, 21%; with A2780, 83%; in the assay on NCI-H460, 7%.

Turning to `O=C1O[C@@H](OCC2CO2)[C@@H]2[C@H]1[C@H]1CC[C@@H]2O1` (stereo in doubt; 21), the “growth inhibition (GI)” value in assay [1] was found to be 73%; in the assay on HT-29, 68%; with SW480, 23%; with MCF7, 33%; in [2] it was 35%. The inhibition of growth at 100 µM with A-431 was determined as 22%; in the assay with DU-145 it was 25%; in the assay with A2780 it was 42%; in the assay with NCI-H460, 7%.

`CC1OC1CO[C@H]1OC(=O)[C@H]2[C@@H]1[C@@H]1CC[C@H]2O1` (stereo in doubt; 23): the “growth inhibition (GI)” value in [1] was determined as 88%; in the assay on HT-29, 75%; in the assay on A-431, 35%; in the assay with NCI-H460, 24%; in the assay with SW480 it was 41%; in the assay on MCF7 it was 61%. Also, in [2], the “growth inhibition (GI)” value was 54%. The inhibition of growth at 100 µM is 37% in the assay with DU-145 and 55% in the assay with A2780.

For the compound `CC1OC1CO[C@H]1OC(=O)[C@H]2[C@@H]1[C@@H]1CC[C@H]2O1` (stereo in doubt; 24), the inhibition of growth at 100 µM in [1] worked out at 79%; in the assay on HT-29 it was 68%; in the assay on SW480 it was 37%; in the assay on MCF7, 46%; in [2] it was 53%. Moreover, the “growth inhibition (GI)” value is recorded as 17% in the assay on A-431, 20% in the assay on DU-145, 58% in the assay on A2780 and 9% with NCI-H460.
